Results gathered from unrelated publications.
Protocols differ between the studies behind these lines.
KIT autoinhibited: Mast/stem cell growth factor receptor Kit, autoinhibited (KIT, Homo sapiens, UniProt P10721)
KIT D816V: Mast/stem cell growth factor receptor Kit (KIT, Homo sapiens, UniProt P10721, D816V)
KIT L576P: Mast/stem cell growth factor receptor Kit (KIT, Homo sapiens, UniProt P10721, L576P)
KIT A829P: Mast/stem cell growth factor receptor Kit (KIT, Homo sapiens, UniProt P10721, A829P)
KIT T670I/V559D: Mast/stem cell growth factor receptor Kit (KIT, Homo sapiens, UniProt P10721, T670I/V559D)
KIT: Mast/stem cell growth factor receptor Kit (KIT, Homo sapiens, UniProt P10721)
KIT D816H: Mast/stem cell growth factor receptor Kit (KIT, Homo sapiens, UniProt P10721, D816H)
KIT V559D/V654A: Mast/stem cell growth factor receptor Kit (KIT, Homo sapiens, UniProt P10721, V559D/V654A)

| SMILES | target | effect on | method | tested at | remaining binding [%] |
| --- | --- | --- | --- | --- | --- |
| c1cncc(-c2cccc(Nc3nccc(NC4CCCCC4)n3)c2)c1 | KIT autoinhibited | binding | competition with immobilised ligand | 10 µM | 43 |
| COc1cnc(Nc2cccc(S(N)(=O)=O)c2)nc1N1CCN(c2ccccc2)CC1 | KIT D816V | binding | competition with immobilised ligand | 1 µM | 92 |
| O=C(Nc1cccnn1)N1CCC(=Cc2cccc(Oc3ccc(C(F)(F)F)cn3)c2)CC1 | KIT L576P | binding | competition with immobilised ligand | 1 µM | 0 |
| O=C(NCC1CCOCC1)c1n[nH]cc1NC(=O)c1c(F)cccc1F | KIT A829P | binding | competition with immobilised ligand | 1 µM | 84 |
| CN1CCN(c2ccc(Nc3nccc(-c4cccc([N+](=O)[O-])c4)n3)cc2C(F)(F)F)CC1 | KIT A829P | binding | – | 10 µM | 4.3 |
| CNC(=O)c1ccc(Nc2ncc(C(F)(F)F)c(NCc3nccnc3N(C)S(C)(=O)=O)n2)cc1 | KIT L576P | cell-free assay | competition with immobilised ligand | 0.1 µM | 86 |
| c1cnn2ncc(-c3ccnc(N4CCC45COC5)n3)c2c1 | KIT T670I/V559D | binding | – | 1 µM | 84 |
| Nc1ncc2c(n1)-c1c([nH]c3ccc(C#CC4CC4)cc13)CCCC2 | KIT | binding | competition with immobilised ligand | 1 µM | 95 |
| Cc1cnc(Nc2ccc(C(=O)N3CCC(N4CCCC4)CC3)cc2)nc1-c1cc2ccccc2s1 | KIT D816V | binding | competition with immobilised ligand | 1 µM | 5.2 |
| CCN1CCN(Cc2ccc(C(=O)Nc3ccc(C)c(Oc4ccc5c(c4)CC(=O)N5)c3)cc2C(F)(F)F)CC1 | KIT D816H | binding | competition with immobilised ligand | 1 µM | 100 |
| COc1cnc(Nc2cccc(S(N)(=O)=O)c2)nc1N1CCN(c2ccccc2)C(=O)C1 | KIT autoinhibited | binding | competition with immobilised ligand | 1 µM | 95 |
| N[C@@H]1CCN(c2nccc(-c3cnn4ncccc34)n2)C1 | KIT | binding | – | 1 µM | 95 |
| CNC(=O)[C@@H]1CC[C@@H](n2c(-c3ccc4cnccc4c3)nc3ccc(C(=O)NCc4cccc(C(N)=O)c4)cc32)C1 | KIT D816V | binding | competition with immobilised ligand | 1 µM | 99 |
| C=CC(=O)N1CCC(C(=O)NCC(=O)N2CCN(c3nc(-c4cnc(N)nc4C(F)F)nc(N4CCOCC4)n3)CC2)CC1 | KIT V559D/V654A | binding | competition with immobilised ligand | 1 µM | 100 |
| O=C(NCCCN1CCOCC1)c1ccc(Nc2nccc(-c3cc4ccccc4s3)n2)cc1 | KIT autoinhibited | binding | competition with immobilised ligand | 1 µM | 76 |
| O=C(Nc1c[nH]nc1C(=O)NC1CCNCC1)c1cc(F)cc(F)c1 | KIT A829P | binding | competition with immobilised ligand | 1 µM | 92 |
| C[C@H]1CCN(c2nccc(-c3cnn4ncccc34)n2)C1 | KIT V559D/V654A | binding | – | 1 µM | 79 |

| SMILES | target | effect on | method | tested at | remaining binding [%] |
| --- | --- | --- | --- | --- | --- |
| O=c1nc(-c2ccccn2)sc2ccccc12 | KIT A829P | binding | competition with immobilised ligand | 1 µM | 100 |
| CN1CCN(c2ccc(Nc3nccc(-c4ccccc4)n3)cc2C(F)(F)F)CC1 | KIT A829P | binding | – | 10 µM | 20 |
| CN(C)c1nccc(-c2cnn3ncccc23)n1 | KIT L576P | binding | – | 1 µM | 100 |
| O=C(c1ccc(Nc2ncc(Cl)c(-c3cc4ccccc4s3)n2)cc1)N1CCC(N2CCCC2)CC1 | Mast/stem cell growth factor receptor Kit (KIT, Homo sapiens, UniProt P10721, V559D) | binding | competition with immobilised ligand | 1 µM | 6.6 |
| COc1ncc2cc3ccccc3nc2c1C#N | KIT | cell-free assay | competition with immobilised ligand | 5 µM | 92 |
| Cc1cc(-n2nc(Cc3cc(F)cc(C(F)(F)F)c3)nc2C)ccc1C(N)=O | KIT A829P | cell-free assay | competition with immobilised ligand | 1 µM | 100 |
| O=C(NCCCN1CCOCC1)c1ccc(Nc2ncc(Cl)c(-c3ccc(Cl)s3)n2)cc1 | KIT D816V | binding | competition with immobilised ligand | 1 µM | 26 |
| O=C(NC[C@@H]1[C@H]2CN(C(=O)OCc3cc(C(F)(F)F)cc(C(F)(F)F)c3)C[C@@H]12)c1ccc2[nH]nnc2c1 | KIT | cell-free assay | competition with immobilised ligand | 1 µM | 89 |
| O=C(c1ccc(Nc2ncc(Cl)c(-c3ccc(Cl)s3)n2)cc1)N1CCC(N2CCCC2)CC1 | KIT D816V | binding | competition with immobilised ligand | 1 µM | 17 |
| F[C@@H]1CCN(c2nccc(-c3cnn4ncccc34)n2)C1 | KIT A829P | binding | – | 1 µM | 74 |
| COc1cccc(CNC(=O)c2nc3scc(COCc4ccc(C(=O)O)cc4)c3c(=O)[nH]2)c1 | KIT D816V | cell-free assay | competition with immobilised ligand | 1 µM | 100 |
| C[C@@H](c1ccc(-n2cnc3c(N)ncnc32)cc1)N1CCc2nn(C)c(Cc3ccccc3)c2C1=O | KIT L576P | binding | competition with immobilised ligand | 0.1 µM | 17 |
| CN(C)c1ncc(F)c(-c2cnn3ncccc23)n1 | KIT D816H | binding | – | 1 µM | 72 |
| Cc1c(C(=O)O)cc(-c2ccc(C3CCNCC3)cc2)c2ccc(-c3ccc(C(F)(F)F)cc3)cc12 | KIT D816H | binding | competition with immobilised ligand | 1 µM | 100 |
| Cc1cnn2ncc(-c3ccnc(N(C)C)n3)c2c1 | KIT D816H | binding | – | 1 µM | 83 |
| NS(=O)(=O)c1cc(NC(=O)C2(c3ccccc3Cl)CC2)ccc1Oc1cccc(Cl)c1 | KIT T670I/V559D | cell-free assay | competition with immobilised ligand | 1 µM | 85 |
